In ChEMBL document CHEMBL1127689, “Novel 4-(aryloxy)tetrahydropyridine analogs of MPTP as monoamine oxidase A and B substrates” (J Med Chem, 1994):

How the values were obtained:
[1] = molecular target: T1, Amine oxidase [flavin-containing] B (Bos taurus, UniProt P56560); assay: Turnover number (TN) for bovine mono-amine oxidase B MAO-B; conditions: cattle
T1 sequence (P56560 whole entry): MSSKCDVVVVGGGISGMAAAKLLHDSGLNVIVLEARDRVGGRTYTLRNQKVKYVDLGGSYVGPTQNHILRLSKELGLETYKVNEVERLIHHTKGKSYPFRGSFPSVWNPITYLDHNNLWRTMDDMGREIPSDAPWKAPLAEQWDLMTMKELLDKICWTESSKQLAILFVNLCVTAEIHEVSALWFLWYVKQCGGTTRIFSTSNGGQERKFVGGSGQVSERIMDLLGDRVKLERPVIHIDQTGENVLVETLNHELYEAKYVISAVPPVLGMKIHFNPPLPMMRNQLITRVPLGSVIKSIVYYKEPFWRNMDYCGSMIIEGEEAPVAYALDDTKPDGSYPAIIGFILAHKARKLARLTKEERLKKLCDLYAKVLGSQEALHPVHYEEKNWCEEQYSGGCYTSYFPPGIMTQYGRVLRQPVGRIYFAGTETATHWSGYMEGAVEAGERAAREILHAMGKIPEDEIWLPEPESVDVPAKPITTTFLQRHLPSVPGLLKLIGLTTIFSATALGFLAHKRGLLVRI
Outline: (§1)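 Bovine liver mitochondrial MAO-B, partially purified, at 0.087 μM. Four substrate concentrations were used, from 500–62.5 μM solutions in 100 mM sodium phosphate, pH 7.4. Each was equilibrated 1 min at 37 °C before enzyme was added. Amino enone formation was read at 324 nm every 3 s for 2 min, in duplicate. Km and TN came from Lineweaver-Burk double-reciprocal plots of initial rates.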

[2] = molecular target: T2, Amine oxidase [flavin-containing] A (Homo sapiens, UniProt P21397); assay: Turnover number (TN) for human mono-amine oxidase MAO-A
T2 sequence (P21397 whole entry): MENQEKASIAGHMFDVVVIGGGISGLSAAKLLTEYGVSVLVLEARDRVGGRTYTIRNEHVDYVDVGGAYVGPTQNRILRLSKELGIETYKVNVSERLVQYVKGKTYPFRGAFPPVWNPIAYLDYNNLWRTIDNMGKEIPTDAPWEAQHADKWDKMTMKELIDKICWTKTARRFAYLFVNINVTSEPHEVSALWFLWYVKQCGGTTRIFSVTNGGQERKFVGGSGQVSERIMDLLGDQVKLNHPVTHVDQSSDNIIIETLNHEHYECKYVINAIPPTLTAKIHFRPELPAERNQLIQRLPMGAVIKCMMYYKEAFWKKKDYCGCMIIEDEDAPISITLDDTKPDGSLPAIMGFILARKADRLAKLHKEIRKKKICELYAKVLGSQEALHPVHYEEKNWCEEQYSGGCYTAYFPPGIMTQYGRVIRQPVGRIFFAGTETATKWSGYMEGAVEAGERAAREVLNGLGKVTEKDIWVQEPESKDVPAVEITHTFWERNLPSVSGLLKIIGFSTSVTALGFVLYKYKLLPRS
Outline: (§2)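 MAO-A preparation was diluted 1:4 in 20 mM phosphate, pH 7.4, with 20% w/v glycerol and used at 0.17 μM. Four substrate concentrations were used, from 500–62.5 μM solutions in 100 mM sodium phosphate, pH 7.4, after 1 min at 37 °C. Initial rates were taken from the 324 nm amino enone absorbance, read every 3 s for 2 min, in duplicate. Km and TN came from double-reciprocal plots.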

[3] = molecular target: T2, Amine oxidase [flavin-containing] A; assay: Ratio of turnover to Km for human MAO-A; outline: as §2
[4] = molecular target: T1, Amine oxidase [flavin-containing] B; assay: Ratio of turnover to Km for bovine MAO-B; conditions: cattle; outline: as §1
[5] = molecular target: T3, MAO-B (Bos taurus, UniProt P56560); assay: (§3) Oxidation by bovine mono-amine oxidase B MAO-B; conditions: cattle, bovine monoamine oxidase B (MAO-B) enzyme; outline: as §1
T3 sequence (P56560 whole entry): T1 sequence (P56560 whole entry)

[6] = molecular target: T2, Amine oxidase [flavin-containing] A; assay: Oxidation by human mono-amine oxidase MAO-A; outline: as §2
[7] = molecular target: T1, Amine oxidase [flavin-containing] B; assay: as §3; conditions: cattle; outline: as §1

| Compound | TN [1] | TN [2] | Ratio [3] | Ratio [4] | Km [5] | Km [6] | Km [7] |
| --- | --- | --- | --- | --- | --- | --- | --- |
| CCCCc1ccc(OC2=CCN(C)CC2)cc1 | 92 M min-1 M-1 | 85 M min-1 M-1 | 1676 | 1090 |  |  |  |
| CN1CC=C(Cc2cccc3ccccc23)CC1 | 89 M min-1 M-1 | 433 M min-1 M-1 | 2590 | 105 |  | 167 µM | 847 µM |
| CN1CC=C(c2ccccc2)CC1 | 204 M min-1 M-1 | 20 M min-1 M-1 | 143 | 523 |  |  |  |
| CN1CC=C(Oc2ccc3ccccc3c2)CC1 | 333 M min-1 M-1 | 207 M min-1 M-1 | 2685 | 1214 |  |  |  |
| CN1CC=C(Cc2ccccc2)CC1 | 193 M min-1 M-1 | 9 M min-1 M-1 | 139 | 1250 |  | 66 µM | 154 µM |
| CN1CC=C(Oc2ccccc2)CC1 | 241 M min-1 M-1 | 130 M min-1 M-1 | 2359 | 4151 |  |  |  |
| NCCC(=O)c1ccccc1N [KYNURAMINE] |  | 146 M min-1 M-1 | 860 |  |  | 170 µM |  |

More lines, now with the values ahead:

| TN [1] | TN [2] | Ratio [3] | Ratio [4] | Km [5] | Km [6] | Km [7] | Compound |
| --- | --- | --- | --- | --- | --- | --- | --- |
| 223 M min-1 M-1 | 95 M min-1 M-1 | 3290 | 1334 |  |  |  | CN1CC=C(Oc2ccc(Cl)cc2Cl)CC1 |
| > 200 M min-1 M-1 | 59 M min-1 M-1 | 212 |  | > 1 mM |  |  | CN1CC=C(Oc2cc3ccccc3c3ccccc23)CC1 |
| 81 M min-1 M-1 | 227 M min-1 M-1 | 1567 | 565 |  |  |  | CN1CC=C(Oc2cccc3ccccc23)CC1 |
| > 53 M min-1 M-1 | 365 M min-1 M-1 | 759 |  |  |  |  | CN1CC=C(Cc2cc3ccccc3c3ccccc23)CC1 |
| 276 M min-1 M-1 | 121 M min-1 M-1 | 3340 | 310 |  | 36 µM |  | CN1CC=C(Cc2ccc3ccccc3c2)CC1 |
| 103 M min-1 M-1 | 173 M min-1 M-1 | 1710 | 363 |  |  |  | CN1CC=C(Oc2ccc(-c3ccccc3)cc2)CC1 |
| 22 M min-1 M-1 | 111 M min-1 M-1 | 855 | 395 |  |  |  | CN1CC=C(Oc2ccc(C(C)(C)C)cc2)CC1 |
| 283 M min-1 M-1 |  |  | 963 |  |  | 290 µM | NCc1ccccc1 [BENZYLAMINE] |
